Article PMC3569859 (Bioorganic & medicinal chemistry, 2008)

Test system: sodium currents expressed in rat hippocampal neurons
Assay type: cell-based
Details: cultured hippocampal neurons
Summary of the method: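 E18 rat hippocampal neurons were trypsin-dissociated and kept up to 4 weeks on poly-L-lysine over a glial monolayer in serum-free MEM with N2. Whole-cell clamp was done at 20–22 °C with a CsF pipette and a 30 mM NaCl bath containing Cd2+ and TEA, both pH 7.3. After 5 min at −90 mV, 25 ms steps to −10 mV were applied with P/4 leak subtraction. Test compound was superfused at 50 μM, then washed out.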

SMILES	Reversibility of Na current block on washout
CC(C)c1cc(CCCCCCC(O)(C(N)=O)C(F)(F)F)cc(C(C)C)c1O (centres unmarked) [Compound 5, 2-Hydroxy-8-(4-hydroxy-3,5-diisopropyl-phenyl)-2-trifluoromethyl-octanoic acid amide]	fully reversible
CC(C)c1cc(CCCCC(O)(C(N)=O)C(F)(F)F)cc(C(C)C)c1O (centres unmarked) [Compound 4, 2-Hydroxy-6-(4-hydroxy-3,5-diisopropyl-phenyl)-2-trifluoromethyl-hexanoic acid amide]	fully reversible
